Tested on: T. cruzi in NIH3T3, immunofluorescence replication, 4 d
Assay: T. cruzi intracellular replication inhibition, static vs lytic, late-stage follow-up, mechanism study for T. cruzi infection inhibitor project, imaging, immunofluorescence, NIH3T3 host cells (AID 2632)
Conditions: stronger effect = lower value
Outline: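 Test system: NIH3T3 host cells infected with Trypanosoma cruzi. Probe or stimulus: trypomastigotes, MOI 100:1. Compound: single dose per compound at tenfold its IC50. Incubation: 2 h parasite infection, then 4-day compound exposure. Measured by: immunofluorescence imaging with anti-T. cruzi antibody and DAPI. Read-out basis: percent of 50 infected cells holding more than 4 amastigotes.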

O=C(CNc1cccc2ccccc12)N/N=C/c1ccc([N+](=O)[O-])o1
percent infected cells with replication (at 0.64 µM): 6%

CC1CCCN(C(=O)Cc2cn(Cc3cccc(Cl)c3)c3ccccc23)C1 (configuration not stated)
percent infected cells with replication (at 17.9 µM): 0%

O=C(Cc1cn(Cc2cccc(Cl)c2)c2ccccc12)N1CCCCCC1
percent infected cells with replication (at 17.5 µM): 2%

CSc1ccc(CN2CCCC(CNC(=O)c3ccc(F)cc3)C2)cc1 (configuration not stated)
percent infected cells with replication (at 1.2 µM): 6%

Cc1ccccc1OCCCCCn1ccnc1
percent infected cells with replication (at 5.3 µM): 4%

Cc1ccc(NC(=O)CCC(=O)N/N=C/c2ccc([N+](=O)[O-])o2)cc1C
percent infected cells with replication (at 0.16 µM): 0%

CC1CC(C)CN(CCOCCSc2ccccc2)C1 (configuration not stated)
percent infected cells with replication (at 0.89 µM): 2%

COCc1cc(CN2CCCC(CNC(=O)c3ccc(F)cc3)C2)ccc1OC (configuration not stated)
percent infected cells with replication (at 1.18 µM): 0%

CN(Cc1ccccc1)C(=O)C1CCCN(Cc2cccc(Cl)c2)C1 (configuration not stated)
percent infected cells with replication (at 1.1 µM): 0%

COc1ccc(CCN(C)C(=O)C2CCCN(Cc3ccc(OC)c(OC)c3)C2)cc1OC (configuration not stated)
percent infected cells with replication (at 1 µM): 6%

CC(C)c1cccc(OCCCCN(C)C)c1
percent infected cells with replication (at 5.87 µM): 0%

CC(C)Oc1cccc(C(=O)C2CCCN(Cc3cnn(C(C)C)c3)C2)c1 (configuration not stated)
percent infected cells with replication (at 0.38 µM): 0%

COC(=O)N/N=C/c1ccc([N+](=O)[O-])o1
percent infected cells with replication (at 4.69 µM): 8%

O=C(NCC1CCCN(Cc2cccc(C(F)(F)F)c2)C1)c1ccc(F)cc1 (configuration not stated)
percent infected cells with replication (at 1.11 µM): 2%

OC(COc1ccc2ccccc2c1Br)Cn1ccnc1 (configuration not stated)
percent infected cells with replication (at 5.01 µM): 2%

CCn1ncc(CN2CCCC(C(=O)c3cccc(OC(C)C)c3)C2)c1C (configuration not stated)
percent infected cells with replication (at 0.32 µM): 2%

CC(C)Oc1cccc(C(=O)C2CCCN(Cc3cnc(N4CCCC4)s3)C2)c1 (configuration not stated)
percent infected cells with replication (at 1.4 µM): 2%

CC(C)(C)OC(=O)N/N=C\c1ccc([N+](=O)[O-])s1
percent infected cells with replication (at 27 µM): 2%

O=S(=O)(NCC(c1cccnc1)N1CCN(c2ccc(F)cc2)CC1)c1ccccc1 (configuration not stated)
percent infected cells with replication (at 0.66 µM): 0%

COc1cc(C(=O)NCCC(C)C)ccc1OCc1ccc(Cl)cc1Cl
percent infected cells with replication (at 13 µM): 0%

CCc1ccc2nc(N(CCN(C)C)C(=O)c3ccc4ncsc4c3)sc2c1
percent infected cells with replication (at 0.87 µM): 2%

COc1ccccc1/C=C/C(=O)OCCCN(C)C
percent infected cells with replication (at 7.93 µM): 6%

CCCn1ncc(CN2CCCC(C(=O)c3cccc(OC(C)C)c3)C2)c1C (configuration not stated)
percent infected cells with replication (at 0.54 µM): 4%

CC(=O)c1cccc(CN2CCCC(CCC(=O)NCc3ccc(F)c(F)c3)C2)c1 (configuration not stated)
percent infected cells with replication (at 0.7 µM): 8%

Fc1ccc(CCNCc2ccc(Cl)c(Cl)c2)cc1
percent infected cells with replication (at 1.22 µM): 0%

CCOc1ccc2oc(=O)cc(CN3CCN(Cc4ccccc4)CC3)c2c1
percent infected cells with replication (at 2.16 µM): 0%

CC(C)=CCCC(C)CN(C)CCc1ccccn1 (configuration not stated)
percent infected cells with replication (at 0.83 µM): 2%
